Data published in ChEMBL document CHEMBL1149694, “5-(3-Cyclopentyl-2-thioxo-2,3-dihydro-1H-benzimidazol-5-yl)-1-methyl-1H-pyrrole-2-carbonitrile: A novel, highly potent, selective, and orally active non-steroidal progesterone receptor agonist” (Bioorg Med Chem, 2007).
The source made the active and inactive calls. The rule behind the calls is not given here.

Key:
Progesterone receptor [1] = biological target: T1, Progesterone receptor (Homo sapiens, UniProt P06401); test: (§1) Agonist activity at progesterone receptor expressed in T47D cells by alkaline phosphatase assay; type: functional, cell-based
T1 sequence (P06401 whole entry): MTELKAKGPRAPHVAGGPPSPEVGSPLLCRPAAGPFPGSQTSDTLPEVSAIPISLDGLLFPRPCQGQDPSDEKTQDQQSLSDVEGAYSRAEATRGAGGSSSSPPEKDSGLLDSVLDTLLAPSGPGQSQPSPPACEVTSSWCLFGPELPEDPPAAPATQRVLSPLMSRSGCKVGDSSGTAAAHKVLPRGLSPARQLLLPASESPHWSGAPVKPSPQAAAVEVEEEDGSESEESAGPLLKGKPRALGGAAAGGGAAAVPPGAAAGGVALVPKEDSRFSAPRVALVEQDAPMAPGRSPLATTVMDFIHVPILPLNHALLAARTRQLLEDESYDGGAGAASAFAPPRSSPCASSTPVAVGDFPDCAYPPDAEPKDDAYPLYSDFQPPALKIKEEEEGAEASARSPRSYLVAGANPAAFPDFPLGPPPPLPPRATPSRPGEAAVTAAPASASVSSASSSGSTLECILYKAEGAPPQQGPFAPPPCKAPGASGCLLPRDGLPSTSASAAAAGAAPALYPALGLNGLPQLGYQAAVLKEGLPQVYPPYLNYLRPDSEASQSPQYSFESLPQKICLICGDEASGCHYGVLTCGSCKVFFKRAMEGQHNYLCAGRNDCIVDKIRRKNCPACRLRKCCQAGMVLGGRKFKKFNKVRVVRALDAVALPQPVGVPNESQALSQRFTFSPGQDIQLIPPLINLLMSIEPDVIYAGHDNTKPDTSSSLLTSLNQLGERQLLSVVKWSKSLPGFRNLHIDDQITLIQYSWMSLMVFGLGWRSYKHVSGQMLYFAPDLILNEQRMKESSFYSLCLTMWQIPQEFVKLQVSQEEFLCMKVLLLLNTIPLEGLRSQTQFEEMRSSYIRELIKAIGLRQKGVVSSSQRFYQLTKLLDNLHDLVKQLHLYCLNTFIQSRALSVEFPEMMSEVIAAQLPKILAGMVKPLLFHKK
Procedure, shortened: (§2)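 Human T47D breast carcinoma cells; alkaline phosphatase activity measured. EC50 is the concentration giving 50% effect; efficacy shown in parentheses. Average of at least duplicate determinations.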

[2] = biological target: T2, Progesterone receptor (Homo sapiens) (UniProt P06401); test: (§3) Antagonist activity at progesterone receptor expressed in T47D cells assessed as inhibition of progesterone-induced alkaline phosphatase activity; type: functional, cell-based; settings: for inhibition: concentration not given here
T2 sequence (whole entry): T1 sequence (P06401 whole entry)
Procedure, shortened: (§4)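 Human T47D breast carcinoma cells stimulated with 1 nM progesterone; compound inhibition of induced alkaline phosphatase activity. IC50 is 50% inhibition. Average of at least duplicate determinations.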

[3] = biological target: T2, Progesterone receptor (Homo sapiens); test: Agonist activity at progesterone receptor expressed in T47D cells relative to progesterone; type: functional, cell-based
Procedure, shortened: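 Human T47D breast carcinoma cells; agonist mode; read-out is alkaline phosphatase activity; values are the average of at least duplicate determinations.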

Progesterone receptor [4] = biological target: T1, Progesterone receptor; test: Binding affinity to cytosolic PR in T47D cells by competition binding assay; type: cell-based
Cynomolgus monkey = test: Inhibition of ovulation-induced progesterone levels in po dosed cynamologous monkey; type: functional, Macaca fascicularis
Procedure, shortened: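 Cynomolgus monkeys dosed orally once daily from day 2 to 28 of the menstrual cycle; vehicle 2% Tween 80/0.5% methylcellulose. Serum progesterone sampled three times weekly until the next menses. Ovulation inferred from the progesterone pattern.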

Progesterone receptor [5] = biological target: T1, Progesterone receptor; test: as §3; type: functional, cell-based; procedure, shortened: as §4
Glucocorticoid receptor [6] = biological target: T3, Glucocorticoid receptor (Homo sapiens, UniProt P04150); test: Agonist activity at glucocorticoid receptor expressed in L929 cells by HRE-tk luciferase assay
T3 sequence (P04150 whole entry): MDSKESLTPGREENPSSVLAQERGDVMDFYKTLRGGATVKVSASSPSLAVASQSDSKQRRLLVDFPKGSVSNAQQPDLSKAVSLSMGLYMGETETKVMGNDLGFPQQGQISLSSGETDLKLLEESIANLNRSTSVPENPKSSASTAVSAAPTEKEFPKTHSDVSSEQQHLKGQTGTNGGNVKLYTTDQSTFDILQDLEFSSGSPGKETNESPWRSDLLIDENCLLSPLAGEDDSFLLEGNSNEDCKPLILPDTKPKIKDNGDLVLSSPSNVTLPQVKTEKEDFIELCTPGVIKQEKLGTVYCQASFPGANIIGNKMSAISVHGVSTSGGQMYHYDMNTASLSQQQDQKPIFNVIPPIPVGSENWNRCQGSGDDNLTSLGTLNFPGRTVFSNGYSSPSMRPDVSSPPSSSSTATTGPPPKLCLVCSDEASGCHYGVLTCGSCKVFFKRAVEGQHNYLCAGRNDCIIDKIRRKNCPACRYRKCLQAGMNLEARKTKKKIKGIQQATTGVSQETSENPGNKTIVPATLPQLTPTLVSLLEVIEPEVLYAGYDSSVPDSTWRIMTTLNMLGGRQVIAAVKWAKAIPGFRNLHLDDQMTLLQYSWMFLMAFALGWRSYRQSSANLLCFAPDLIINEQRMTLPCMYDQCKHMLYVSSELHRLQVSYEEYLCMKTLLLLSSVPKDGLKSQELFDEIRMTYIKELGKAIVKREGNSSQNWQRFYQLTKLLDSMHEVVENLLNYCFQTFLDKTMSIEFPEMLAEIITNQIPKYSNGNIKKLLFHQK

Glucocorticoid receptor [7] = biological target: T3, Glucocorticoid receptor; test: Antagonist activity at glucocorticoid receptor expressed in L929 cells by HRE-tk luciferase assay
Rattus norvegicus [8] = test: Effect on uterine decidualization in po dosed ovariectomized Sprague-Dawley rat after 7 days; type: organism-based; settings: 168 h
Procedure, shortened: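 Ovariectomized mature Sprague–Dawley rats (~60-day-old, 230 g), groups of 4–5, dosed once daily for 7 days by gavage. Half-log dose steps. One uterine horn decidually stimulated; the contralateral horn is the control. Horns weighed about 24 h after the last dose. D-horn/C-horn ratio log-transformed; Huber M-estimator; ANOVA and nonlinear dose–response fitting.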

Rattus norvegicus [9] = test: Effect on estrogen-induced synthesis of complement component C3 in po dosed Sprague-Dawley rat uterus epithelial cells; type: functional; settings: Epithelial cell
Procedure, shortened: (§5)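 Adult ovariectomized Sprague–Dawley rats (60-day-old, surgery at least 8 days before dosing), groups of six, acclimated at least 72 h. Compound given once daily for 2 days, by sc injection or oral gavage, in 10% ethanol/corn oil. Ethinyl estradiol given orally on day 2. Uteri taken about 24 h later. C3 mRNA measured by Northern blot, normalized to 28S rRNA. Log-transformed ratios; Huber M-estimator.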

[10] = Clearance in rat at 1 mg/kg, iv; type: ADME, organism-based; parameters: dose 1 mg/kg, route intravenous; settings: in vivo
Procedure, shortened: (§6)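 Female rats, single dose of 1 mg/kg given as IV bolus or orally. AUC0–∞, clearance, volume of distribution and terminal half-life taken from the IV arm. Oral exposure gives AUC0–∞; bioavailability from oral versus IV exposure.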

[11] = Volume of distribution in rat at 1 mg/kg, iv; type: ADME, organism-based; parameters: dose 1 mg/kg, route intravenous; settings: in vivo; procedure, shortened: as §6
[12] = Terminal half life in rat at 1 mg/kg, iv; type: ADME, organism-based; parameters: dose 1 mg/kg, route intravenous; settings: in vivo; procedure, shortened: as §6
[13] = AUC (0 to infinity) in rat at 1 mg/kg, iv; type: ADME, organism-based; parameters: time infinity, dose 1 mg/kg, route intravenous; settings: plasma; procedure, shortened: as §6
[14] = AUC (0 to infinity) in rat at 1 mg/kg, po; type: ADME, organism-based; parameters: time infinity, dose 1 mg/kg, route oral; settings: plasma; procedure, shortened: as §6
[15] = Bioavailability in rat at 1 mg/kg, po; type: ADME, organism-based; settings: in vivo; procedure, shortened: as §6
Androgen receptor [16] = biological target: T4, Androgen receptor (Homo sapiens, UniProt P10275); test: Agonist activity at androgen receptor expressed in mouse fibroblast L929 cells by HRE-tk luciferase assay
T4 sequence (P10275 whole entry): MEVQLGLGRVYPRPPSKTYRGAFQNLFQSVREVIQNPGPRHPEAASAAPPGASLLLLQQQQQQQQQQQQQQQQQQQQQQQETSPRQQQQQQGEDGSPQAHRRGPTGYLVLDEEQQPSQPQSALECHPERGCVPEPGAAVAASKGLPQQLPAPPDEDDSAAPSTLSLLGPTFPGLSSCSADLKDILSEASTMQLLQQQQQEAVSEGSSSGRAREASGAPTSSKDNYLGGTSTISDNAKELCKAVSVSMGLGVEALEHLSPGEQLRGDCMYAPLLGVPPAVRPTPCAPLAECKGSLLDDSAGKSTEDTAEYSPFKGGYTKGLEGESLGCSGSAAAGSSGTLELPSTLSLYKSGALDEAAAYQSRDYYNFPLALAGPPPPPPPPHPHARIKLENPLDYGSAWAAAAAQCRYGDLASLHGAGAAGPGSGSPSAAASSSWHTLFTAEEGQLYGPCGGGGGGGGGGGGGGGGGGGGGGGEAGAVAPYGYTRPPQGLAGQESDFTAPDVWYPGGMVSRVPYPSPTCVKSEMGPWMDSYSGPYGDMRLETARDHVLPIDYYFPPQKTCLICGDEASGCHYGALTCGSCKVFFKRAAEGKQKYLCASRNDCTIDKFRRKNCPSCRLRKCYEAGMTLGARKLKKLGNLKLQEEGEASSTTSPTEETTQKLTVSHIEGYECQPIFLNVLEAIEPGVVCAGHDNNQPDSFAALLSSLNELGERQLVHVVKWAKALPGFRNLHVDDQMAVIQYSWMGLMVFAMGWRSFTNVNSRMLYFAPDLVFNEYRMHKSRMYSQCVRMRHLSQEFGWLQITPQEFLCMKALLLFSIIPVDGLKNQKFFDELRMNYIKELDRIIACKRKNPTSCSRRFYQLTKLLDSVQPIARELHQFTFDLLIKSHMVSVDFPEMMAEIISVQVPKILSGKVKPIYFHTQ

Androgen receptor [17] = biological target: T4, Androgen receptor; test: Antagonist activity at androgen receptor expressed in mouse fibroblast L929 cells by HRE-tk luciferase assay
Rattus norvegicus [18] = test: Effect on estrogen-induced synthesis of complement component C3 in sc dosed Sprague-Dawley rat uterus epithelial cells; type: functional, Epithelial cell; procedure, shortened: as §5
[19] = biological target: T2, Progesterone receptor (Homo sapiens); test: as §1; type: functional, cell-based; procedure, shortened: as §2

| SMILES | EC50 (Progesterone receptor [1]) [nM] | Activity [2] | Efficacy [3] [%] | further results |
| --- | --- | --- | --- | --- |
| Fc1ccc(-c2ccc3[nH]c(=S)n(C4CCCC4)c3c2)cc1F | 62.5 | inactive | 75 | – |
| Cn1c(C#N)ccc1-c1ccc2[nH]c(=O)n(C3CCCC3)c2c1 | > 3000 | – | – | IC50 (Progesterone receptor [4]): 26.2 nM |
| Cn1c(C#N)ccc1-c1ccc2c(c1)C(C)(C)OC(=S)N2 [TANAPROGET] | – | – | – | ED100 (Cynomolgus monkey): 0.01 mg/kg |
| CCC(CC)n1c(=S)[nH]c2ccc(-c3cc(F)cc(C#N)c3)cc21 | 270 | – | 70 | inhibition [2]: 50%; IC50 (Progesterone receptor [5]): 3.6 nM |
| N#Cc1cc(F)cc(-c2ccc3[nH]c(=S)n(C4CCC4)c3c2)c1 | 2.7 | inactive | 60 | – |
| CC(=O)[C@H]1CC[C@H]2[C@@H]3CCC4=CC(=O)CC[C@]4(C)[C@H]3CC[C@]12C [PROGESTERONE] | – | inactive | – | – |
| Cn1c(C#N)ccc1-c1ccc2[nH]c(=O)n(C3CCC3)c2c1 | > 3000 | – | – | – |
| Cn1c(C#N)ccc1-c1ccc2[nH]c(=S)n(C3CCCC3)c2c1 | 0.1 | inactive | 75 | IC50 (Progesterone receptor [4]): 0.4 nM; EC50 (Glucocorticoid receptor [6]): > 10000 nM; IC50 (Glucocorticoid receptor [7]): 99 nM; ED50 (Rattus norvegicus [8]): 0.02 mg/kg; ED50 (Rattus norvegicus [9]): 0.003 mg/kg; clearance [10]: 25 mL/min/kg; Vd [11]: 7.6 L/kg; half-life [12]: 4.4 h; AUC(0-inf) [13]: 680 ng·h/mL; AUC(0-inf) [14]: 480 ng·h/mL; bioavailability [15]: 71%; ED100 (Cynomolgus monkey): 0.03 mg/kg; EC50 (Androgen receptor [16]): > 10000 nM; IC50 (Androgen receptor [17]): 1000 nM |
| Cn1c(C#N)ccc1-c1ccc2[nH]c(=S)n(C3CCC3)c2c1 | 0.5 | inactive | 70 | – |
| CCC(CC)n1c(=S)[nH]c2ccc(-c3ccc(C#N)n3C)cc21 | 1 | inactive | 70 | – |
| CC(=O)O[C@]1(C(C)=O)CC[C@H]2[C@@H]3C[C@H](C)C4=CC(=O)CC[C@]4(C)[C@H]3CC[C@@]21C [MEDROXYPROGESTERONE ACETATE] | – | inactive | – | ED5 (Rattus norvegicus [18]): 0.03 mg/kg |
| Fc1ccc(-c2ccc3[nH]c(=S)n(C4CCCC4)c3c2)cc1Cl | 49.3 | inactive | 55 | – |
| CCC(CC)n1c(=O)[nH]c2ccc(-c3ccc(C#N)n3C)cc21 | > 3000 | – | – | IC50 (Progesterone receptor [5]): 11.7 nM |
| CCC(CC)n1c(=S)[nH]c2ccc(-c3ccc(F)c(Cl)c3)cc21 | – | – | – | Activity [19]: inactive; inhibition [2]: 60%; IC50 (Progesterone receptor [5]): 33.7 nM |
